Laboratory results as given in ChEMBL document CHEMBL1759986, “Selective α-glucosidase substrates and inhibitors containing short aromatic peptidyl moieties” (Bioorg Med Chem Lett, 2011).
Active and inactive are the calls of the source. No cut-off for these calls is given here.

T1: Pancreatic alpha-amylase (Sus scrofa) (UniProt P00690)
T1 sequence (whole entry): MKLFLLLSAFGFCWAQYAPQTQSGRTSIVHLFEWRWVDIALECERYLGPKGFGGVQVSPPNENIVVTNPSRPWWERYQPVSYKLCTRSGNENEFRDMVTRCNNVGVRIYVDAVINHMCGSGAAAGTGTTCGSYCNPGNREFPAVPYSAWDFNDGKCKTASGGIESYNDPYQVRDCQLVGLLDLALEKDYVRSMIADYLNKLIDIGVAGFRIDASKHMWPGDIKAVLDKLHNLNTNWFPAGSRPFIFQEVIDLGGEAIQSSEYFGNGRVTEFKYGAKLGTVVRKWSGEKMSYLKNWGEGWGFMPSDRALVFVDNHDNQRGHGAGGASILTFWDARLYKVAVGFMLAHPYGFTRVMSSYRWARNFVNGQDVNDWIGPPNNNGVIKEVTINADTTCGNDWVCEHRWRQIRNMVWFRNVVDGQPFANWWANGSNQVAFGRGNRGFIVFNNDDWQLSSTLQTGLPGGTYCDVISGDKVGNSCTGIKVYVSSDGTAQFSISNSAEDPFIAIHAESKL

T2: Alpha-glucosidase (Geobacillus stearothermophilus, UniProt P94451)
T2 sequence (P94451 whole entry): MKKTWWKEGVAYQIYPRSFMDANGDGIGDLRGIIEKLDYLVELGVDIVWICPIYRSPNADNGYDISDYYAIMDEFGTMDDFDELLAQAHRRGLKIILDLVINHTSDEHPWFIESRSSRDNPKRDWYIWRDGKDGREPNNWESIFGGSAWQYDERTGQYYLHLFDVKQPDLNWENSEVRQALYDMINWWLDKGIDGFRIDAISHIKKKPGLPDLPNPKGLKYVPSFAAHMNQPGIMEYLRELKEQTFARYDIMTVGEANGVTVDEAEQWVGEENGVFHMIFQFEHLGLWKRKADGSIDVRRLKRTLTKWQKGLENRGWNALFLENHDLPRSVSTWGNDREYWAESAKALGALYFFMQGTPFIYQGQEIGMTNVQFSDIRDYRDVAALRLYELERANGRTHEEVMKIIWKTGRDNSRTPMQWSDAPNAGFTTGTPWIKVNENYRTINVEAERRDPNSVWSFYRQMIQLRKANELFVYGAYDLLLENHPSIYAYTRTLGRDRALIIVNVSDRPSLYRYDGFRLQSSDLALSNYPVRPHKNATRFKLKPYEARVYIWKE

B1: Alpha-glucosidase (Geobacillus stearothermophilus), P94451 (protein)
chain: MKKTWWKEGVAYQIYPRSFMDANGDGIGDLRGIIEKLDYLVELGVDIVWICPIYRSPNADNGYDISDYYAIMDEFGTMDDFDELLAQAHRRGLKIILDLVINHTSDEHPWFIESRSSRDNPKRDWYIWRDGKDGREPNNWESIFGGSAWQYDERTGQYYLHLFDVKQPDLNWENSEVRQALYDMINWWLDKGIDGFRIDAISHIKKKPGLPDLPNPKGLKYVPSFAAHMNQPGIMEYLRELKEQTFARYDIMTVGEANGVTVDEAEQWVGEENGVFHMIFQFEHLGLWKRKADGSIDVRRLKRTLTKWQKGLENRGWNALFLENHDLPRSVSTWGNDREYWAESAKALGALYFFMQGTPFIYQGQEIGMTNVQFSDIRDYRDVAALRLYELERANGRTHEEVMKIIWKTGRDNSRTPMQWSDAPNAGFTTGTPWIKVNENYRTINVEAERRDPNSVWSFYRQMIQLRKANELFVYGAYDLLLENHPSIYAYTRTLGRDRALIIVNVSDRPSLYRYDGFRLQSSDLALSNYPVRPHKNATRFKLKPYEARVYIWKE

Assays:
[1] = target: T1, Pancreatic alpha-amylase (Sus scrofa); assay: Inhibition of pig alpha-amylase assessed as formation of p-nitrophenol
How it was run: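 Screening used each α-amylase with an equimolar mixture of the peptidyl substrate and p-nitrophenyl-α-D-pentaoside. The read-out was the rate of p-nitrophenol formation compared with the chromogenic substrate alone. Each data point was triplicated and averaged.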

[2] = test system: Salivary alpha-amylase (Homo sapiens); assay: Inhibition of human salivary alpha-amylase assessed as formation of p-nitrophenol
[3] = Competitive inhibition of rice alpha-glucosidase assessed as production of chromogenic p-Nitrphenol measured after 3 mins by HPLC and Michaelis-Menten equation; parameters: species or system Oryza sativa
How it was run: (§1)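 The chromogenic substrate was p-nitrophenyl-α-D-glucopyranoside, with p-nitrophenol formation monitored. Ki was calculated from a Dixon plot. Each measurement was triplicated and averaged.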

Alpha-glucosidase = target: T2, Alpha-glucosidase; assay: Competitive inhibition of Bacillus stearothermophilus alpha-glucosidase assessed as production of chromogenic p-Nitrphenol measured after 3 mins by HPLC and Michaelis-Menten equation; how it was run: as §1
[4] = substrate: CC(=O)Nc1ccc(O[C@H]2O[C@H](CO)[C@@H](O)[C@H](O)[C@H]2O)cc1; assay: Activity at Bacillus stearothermophilus alpha-glucosidase assessed as production of chromogenic p-acetaminophenyl measured after 3 mins by HPLC Michaelis-Menten equation; settings: Geobacillus stearothermophilus
How it was run: (§2)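 Alpha-glucosidase from Bacillus stearothermophillus was incubated with the substrate. Km was obtained by Michaelis–Menten kinetics. Vmax, kcat and kcat/Km were reported alongside Km. Each value was measured in triplicate and averaged.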

[5] = substrate: O=[N+]([O-])c1ccc(O[C@H]2O[C@H](CO)[C@@H](O)[C@H](O)[C@H]2O)cc1; assay: Activity at Bacillus stearothermophilus alpha-glucosidase assessed as production of chromogenic p-Nitrphenol measured after 3 mins by HPLC and Michaelis-Menten equation; settings: Geobacillus stearothermophilus; how it was run: as §2
[6] = substrate: NC(=O)[C@H](Cc1ccc(O)cc1)NC(=O)[C@H](Cc1c[nH]c2ccccc12)NC(=O)CCC(=O)Nc1ccc(O[C@H]2O[C@H](CO)[C@@H](O)[C@H](O)[C@H]2O)cc1; assay: Activity at Bacillus stearothermophilus alpha-glucosidase assessed as production of chromogenic Sp-WY measured after 3 mins by HPLC Michaelis-Menten equation; settings: Geobacillus stearothermophilus; how it was run: as §2
[7] = substrate: NC(=O)[C@H](Cc1ccc(O)cc1)NC(=O)[C@H](Cc1c[nH]c2ccccc12)NC(=O)CCC(=O)Nc1ccc(O[C@H]2O[C@H](CO)[C@@H](O)[C@H](O)[C@H]2O)cc1; assay: Ratio of Kcat to Km for Bacillus stearothermophilus alpha-glucosidase assessed as production of chromogenic Sp-WY; settings: Geobacillus stearothermophilus; how it was run: as §2
[8] = substrate: O=[N+]([O-])c1ccc(O[C@H]2O[C@H](CO)[C@@H](O)[C@H](O)[C@H]2O)cc1; assay: Ratio of Kcat to Km for Bacillus stearothermophilus alpha-glucosidase assessed as production of chromogenic p-Nitrphenol; settings: Geobacillus stearothermophilus; how it was run: as §2
[9] = substrate: CC(=O)Nc1ccc(O[C@H]2O[C@H](CO)[C@@H](O)[C@H](O)[C@H]2O)cc1; assay: Ratio of Kcat to Km for Bacillus stearothermophilus alpha-glucosidase assessed as production of chromogenic p-acetaminophenyl; settings: Geobacillus stearothermophilus; how it was run: as §2

Molecule	inhibition [1]	inhibition [2]	also measured
NC(=O)[C@H](Cc1ccccc1)NC(=O)[C@H](Cc1c[nH]c2ccccc12)NC(=O)CCC(=O)Nc1ccc(O[C@H]2O[C@H](CO)[C@@H](O[C@H]3O[C@H](CO)[C@@H](O[C@H]4O[C@H](CO)[C@@H](O[C@H]5O[C@H](CO)[C@@H](O[C@H]6O[C@H](CO)[C@@H](O)[C@H](O)[C@H]6O)[C@H](O)[C@H]5O)[C@H](O)[C@H]4O)[C@H](O)[C@H]3O)[C@H](O)[C@H]2O)cc1	inactive	inactive	–
C[C@H]1O[C@H](O[C@H]2[C@H](O)[C@@H](O)[C@@H](O[C@H]3[C@H](O)[C@@H](O)C(O)O[C@@H]3CO)O[C@@H]2CO)[C@H](O)[C@@H](O)[C@@H]1N[C@H]1C=C(CO)[C@@H](O)[C@H](O)[C@H]1O (stereo not given in full) [ACARBOSE]	–	–	Ki [3]: 4.2 µM
NC(=O)[C@H](Cc1ccc(O)cc1)NC(=O)[C@H](Cc1c[nH]c2ccccc12)NC(=O)CCC(=O)Nc1ccc(O[C@@H]2O[C@H](CO)[C@@H](O)[C@H](O)[C@H]2O)cc1	–	–	Ki (Alpha-glucosidase): 110 µM
NC(=O)[C@H](Cc1ccccc1)NC(=O)[C@H](Cc1ccccc1)NC(=O)CCC(=O)Nc1ccc(O[C@H]2O[C@H](CO)[C@@H](O[C@H]3O[C@H](CO)[C@@H](O[C@H]4O[C@H](CO)[C@@H](O[C@H]5O[C@H](CO)[C@@H](O[C@H]6O[C@H](CO)[C@@H](O)[C@H](O)[C@H]6O)[C@H](O)[C@H]5O)[C@H](O)[C@H]4O)[C@H](O)[C@H]3O)[C@H](O)[C@H]2O)cc1	inactive	inactive	–
O=[N+]([O-])c1ccc(O[C@H]2O[C@H](CO)[C@@H](O[C@H]3O[C@H](CO)[C@@H](O[C@H]4O[C@H](CO)[C@@H](O[C@H]5O[C@H](CO)[C@@H](O[C@H]6O[C@H](CO)[C@@H](O)[C@H](O)[C@H]6O)[C@H](O)[C@H]5O)[C@H](O)[C@H]4O)[C@H](O)[C@H]3O)[C@H](O)[C@H]2O)cc1	inactive	inactive	–
NC(=O)[C@H](Cc1ccc(O)cc1)NC(=O)[C@H](Cc1c[nH]c2ccccc12)NC(=O)CCC(=O)Nc1ccc(O[C@H]2O[C@H](CO)[C@@H](O[C@H]3O[C@H](CO)[C@@H](O[C@H]4O[C@H](CO)[C@@H](O[C@H]5O[C@H](CO)[C@@H](O[C@H]6O[C@H](CO)[C@@H](O)[C@H](O)[C@H]6O)[C@H](O)[C@H]5O)[C@H](O)[C@H]4O)[C@H](O)[C@H]3O)[C@H](O)[C@H]2O)cc1	inactive	inactive	–
NC(=O)[C@H](Cc1ccccc1)NC(=O)[C@H](Cc1ccc(O)cc1)NC(=O)CCC(=O)Nc1ccc(O[C@H]2O[C@H](CO)[C@@H](O[C@H]3O[C@H](CO)[C@@H](O[C@H]4O[C@H](CO)[C@@H](O[C@H]5O[C@H](CO)[C@@H](O[C@H]6O[C@H](CO)[C@@H](O)[C@H](O)[C@H]6O)[C@H](O)[C@H]5O)[C@H](O)[C@H]4O)[C@H](O)[C@H]3O)[C@H](O)[C@H]2O)cc1	inactive	inactive	–
NC(=O)[C@H](Cc1ccc(O)cc1)NC(=O)[C@H](Cc1c[nH]c2ccccc12)NC(=O)CCC(=O)Nc1ccc(O)cc1	–	–	Ki (Alpha-glucosidase): 1400 µM
NC(=O)[C@H](Cc1ccc(O)cc1)NC(=O)[C@H](Cc1ccc(O)cc1)NC(=O)CCC(=O)Nc1ccc(O[C@H]2O[C@H](CO)[C@@H](O[C@H]3O[C@H](CO)[C@@H](O[C@H]4O[C@H](CO)[C@@H](O[C@H]5O[C@H](CO)[C@@H](O[C@H]6O[C@H](CO)[C@@H](O)[C@H](O)[C@H]6O)[C@H](O)[C@H]5O)[C@H](O)[C@H]4O)[C@H](O)[C@H]3O)[C@H](O)[C@H]2O)cc1	inactive	inactive	–
NC(=O)[C@H](Cc1c[nH]c2ccccc12)NC(=O)[C@H](Cc1ccc(O)cc1)NC(=O)CCC(=O)Nc1ccc(O[C@H]2O[C@H](CO)[C@@H](O[C@H]3O[C@H](CO)[C@@H](O[C@H]4O[C@H](CO)[C@@H](O[C@H]5O[C@H](CO)[C@@H](O[C@H]6O[C@H](CO)[C@@H](O)[C@H](O)[C@H]6O)[C@H](O)[C@H]5O)[C@H](O)[C@H]4O)[C@H](O)[C@H]3O)[C@H](O)[C@H]2O)cc1	inactive	inactive	–
NC(=O)[C@H](Cc1c[nH]c2ccccc12)NC(=O)[C@H](Cc1ccccc1)NC(=O)CCC(=O)Nc1ccc(O[C@H]2O[C@H](CO)[C@@H](O[C@H]3O[C@H](CO)[C@@H](O[C@H]4O[C@H](CO)[C@@H](O[C@H]5O[C@H](CO)[C@@H](O[C@H]6O[C@H](CO)[C@@H](O)[C@H](O)[C@H]6O)[C@H](O)[C@H]5O)[C@H](O)[C@H]4O)[C@H](O)[C@H]3O)[C@H](O)[C@H]2O)cc1	inactive	inactive	–
NC(=O)[C@H](Cc1ccc(O)cc1)NC(=O)[C@H](Cc1ccccc1)NC(=O)CCC(=O)Nc1ccc(O[C@H]2O[C@H](CO)[C@@H](O[C@H]3O[C@H](CO)[C@@H](O[C@H]4O[C@H](CO)[C@@H](O[C@H]5O[C@H](CO)[C@@H](O[C@H]6O[C@H](CO)[C@@H](O)[C@H](O)[C@H]6O)[C@H](O)[C@H]5O)[C@H](O)[C@H]4O)[C@H](O)[C@H]3O)[C@H](O)[C@H]2O)cc1	inactive	inactive	–
NC(=O)[C@H](Cc1c[nH]c2ccccc12)NC(=O)[C@H](Cc1c[nH]c2ccccc12)NC(=O)CCC(=O)Nc1ccc(O[C@H]2O[C@H](CO)[C@@H](O[C@H]3O[C@H](CO)[C@@H](O[C@H]4O[C@H](CO)[C@@H](O[C@H]5O[C@H](CO)[C@@H](O[C@H]6O[C@H](CO)[C@@H](O)[C@H](O)[C@H]6O)[C@H](O)[C@H]5O)[C@H](O)[C@H]4O)[C@H](O)[C@H]3O)[C@H](O)[C@H]2O)cc1	inactive	inactive	–
B1	–	–	Km [4]: 1900 µM; Vmax [4]: 0.0015 µM/s; kcat [4]: 0.76 s⁻¹; Km [5]: 1200 µM; Vmax [5]: 0.019 µM/s; kcat [5]: 9.5 s⁻¹; Km [6]: 13 µM; Vmax [6]: 0.00025 µM/s; kcat [6]: 0.13 s⁻¹; kcat/Km [7]: 10000 M⁻¹ s⁻¹; kcat/Km [8]: 7600 M⁻¹ s⁻¹; kcat/Km [9]: 400 M⁻¹ s⁻¹
